The values below come from PMC5221453 (British Journal of Pharmacology, 2016).

Molecules are shown by their SMILES. Like-named read-outs stand apart in the source and are kept apart here. Bounds are passed on as bounds.

A short description of series [1]: Tissue distribution in rats. Format: in vivo, SD rats. To be noted: rat, single oral 1 mg·kg^−1 of amiselimod or fingolimod. In a few lines:
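SD rats fasted 15 h received a single oral 1 mg·kg−1 test compound without anaesthesia. Rats killed at 24 or 48 h were fed at 8 h. Plasma and heart homogenates underwent solid-phase extraction. Parent and phosphate metabolite were measured by LC–MS/MS. Parameters were derived by non-compartmental analysis. Dosing/sampling and analysis were done by separate researchers unaware of treatment.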

Series [2] relates to cardiac Na+ and Ca2+ channels in HCMs. The series is described as follows: Cardiac Na+ and Ca2+ channels in HCMs. Format: cell-based, human. To be noted: data not shown.
For another series, the target named is T1, human S1P4 receptor (Homo sapiens, UniProt O95977).
T1 sequence (O95977 1-384): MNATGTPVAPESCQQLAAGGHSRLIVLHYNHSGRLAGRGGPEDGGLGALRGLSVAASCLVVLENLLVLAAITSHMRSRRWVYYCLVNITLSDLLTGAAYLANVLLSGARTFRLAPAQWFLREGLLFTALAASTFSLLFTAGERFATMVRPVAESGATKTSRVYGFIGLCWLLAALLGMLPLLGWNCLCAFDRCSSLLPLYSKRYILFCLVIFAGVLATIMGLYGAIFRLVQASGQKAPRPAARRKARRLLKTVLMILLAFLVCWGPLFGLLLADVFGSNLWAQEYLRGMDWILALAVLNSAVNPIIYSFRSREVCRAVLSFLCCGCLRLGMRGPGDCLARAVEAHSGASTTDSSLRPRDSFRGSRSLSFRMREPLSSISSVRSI
The experiment in a line: Ca2+ mobilization assay, human S1P4 receptor-expressing cells. Format: cell-based. On the technique in general: Calcium flux is commonly read through the fluorescence of an indicator in the cells.

In another series the target is human S1P3 receptor (Homo sapiens, UniProt Q99500). The series is described as follows: Ca2+ mobilization assay, human S1P3 receptor-expressing cells. Format: cell-based.
Chain of human S1P3 receptor (Q99500 whole entry): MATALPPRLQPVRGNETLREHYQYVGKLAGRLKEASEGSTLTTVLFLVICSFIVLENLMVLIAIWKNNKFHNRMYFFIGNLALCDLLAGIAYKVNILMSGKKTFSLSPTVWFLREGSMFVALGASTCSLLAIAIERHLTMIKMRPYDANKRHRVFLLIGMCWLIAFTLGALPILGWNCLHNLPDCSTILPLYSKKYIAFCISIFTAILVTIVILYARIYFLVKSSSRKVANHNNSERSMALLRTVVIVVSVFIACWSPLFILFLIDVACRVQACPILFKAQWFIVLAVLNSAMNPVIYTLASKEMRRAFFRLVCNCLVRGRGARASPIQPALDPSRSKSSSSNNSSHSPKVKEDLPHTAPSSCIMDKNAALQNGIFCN
In another series the target is human S1P1 receptor (Homo sapiens, UniProt P21453). The series is described as follows: Ca2+ mobilization assay, human S1P1 receptor-expressing cells. Format: cell-based.
Chain of human S1P1 receptor (P21453 whole entry): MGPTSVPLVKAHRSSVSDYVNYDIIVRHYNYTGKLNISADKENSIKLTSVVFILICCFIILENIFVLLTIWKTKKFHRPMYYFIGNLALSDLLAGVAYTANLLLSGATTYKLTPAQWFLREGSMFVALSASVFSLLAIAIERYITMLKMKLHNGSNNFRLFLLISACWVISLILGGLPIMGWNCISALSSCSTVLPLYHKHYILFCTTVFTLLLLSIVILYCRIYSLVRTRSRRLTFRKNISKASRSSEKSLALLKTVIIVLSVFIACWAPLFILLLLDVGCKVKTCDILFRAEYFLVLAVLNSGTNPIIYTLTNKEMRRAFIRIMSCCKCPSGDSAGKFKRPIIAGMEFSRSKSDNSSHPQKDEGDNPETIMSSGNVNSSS
In series [3] the test system is GIRK channels in human atrial myocytes. The experiment in a line: Human GIRK channel assay in human atrial myocytes. Format: cell-based. The following applies: 20 μmol·L^−1 carbachol. In a few lines:
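Atrial myocytes were isolated from a human atrial specimen taken during cardiac surgery. GIRK current was recorded by whole-cell patch clamp at 37 ± 1°C and elicited by rapid superfusion with 20 μmol·L−1 carbachol. Current was read on a pulse to −100 mV from a −90 mV holding potential. Values were normalized to the carbachol-evoked increase. Four myocytes per condition were analysed by a blinded researcher.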

For series [4], the system named is humans. The following applies: clinical dose 0.5 mg, ref Schmouder et al., 2012; cited from earlier work.
Series [5] has as its system humans. The following applies: cited from earlier work; for decrease in the lymphocyte count: psoriasis patients, ref Vaclavkova et al., 2014.
The conditions of series [6]: humans, ref Gergely et al., 2012, Brooks et al., 2013, Brossard et al.; cited from earlier work.
Series [7] has as its system healthy subjects. The experiment in a line: Phase I multiple ascending dose trial: heart rate and ECG. Format: in vivo, human. In a few lines: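 Healthy men received oral test compound at 0.125–0.75 mg or placebo for 21 days, fed. Heart rate came from 24 h 12-lead Holter ECG against a day −1 baseline, with telemetry on day 1. Mean hourly rate was fitted by a linear mixed model with a pre-dose covariate. The 1–12 h nadir was compared by ANCOVA (day −1 covariate), giving LS mean differences versus placebo with 95% CI.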

Series [8] in a line: Phase I multiple ascending dose trial: pharmacokinetic assessment. Format: in vivo, human. In a few lines: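 Healthy men received oral test compound (0.125–0.75 mg, 10 per dose) for 21 days, fed. Blood was sampled on days 1–12, 14, 16, 18, 20–25, 28, 35, 42, 56 and 70. Parent and phosphate metabolite were measured in plasma and urine by validated LC/MS/MS, with LLOQ 0.05 ng·mL−1.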

The test system of a further series is cynomolgus monkeys. Format: in vivo, cynomolgus monkeys (Macaca fascicularis). To be noted: conscious monkeys, oral, doses up to 30 mg·kg^−1.
The test system of series [9] is healthy subjects. The experiment in a line: Phase I multiple ascending dose trial: peripheral lymphocyte counts. The following applies: 0.75 mg, day 21. Format: in vivo, human. In a few lines: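 Healthy men received oral test compound (0.125–0.75 mg) or placebo for 21 days in the fed state. Absolute lymphocyte counts were taken at screening and on days −2, 1–12, 14, 16, 18, 20–25, 28, 35, 42, 56 and 70.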

Series [10] relates to healthy subjects. The experiment in a line: Phase I multiple ascending dose trial: adverse events. Format: in vivo, human. In a few lines: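 Randomized, double-blind, placebo-controlled, parallel multiple-ascending-dose study in healthy men aged 18–45. Oral test compound was given at 0.125, 0.25, 0.5 or 0.75 mg (10 subjects per dose) or placebo (n = 10) over 21 days in the fed state. Follow-up visits were on days 28, 35, 42, 56 and 70. Adverse events were recorded throughout the study.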

Where [11] appears, read: healthy subjects receiving amiselimod, all doses.

Regarding `CCCCCCCCc1ccc(CC[C@](N)(CO)COP(=O)(O)O)cc1` [Fingolimod‐P, Fingolimod phosphate], in series [1], the “heart AUC0–last” value is given as 17 182 ng·h·g^−1, the “heart Cmax” value is 479 ng/g and the “plasma AUC0–last” value stood at 556 ng·h/mL. In series [2], the “effect on cardiac Na+ and Ca2+ channels” value is listed as “did not affect”. Also, at human S1P4 receptor (read-out: EC50 values (95% CI), S1P4, agonist activity, intracellular Ca2+ mobilization, geometric mean), the EC50 was 0.0663 µM.

Take `CCCCCCCCCCCCC/C=C/[C@@H](O)[C@@H](N)COP(=O)(O)O` [S1P, sphingosine 1‐phosphate]: the figures for the EC50 on human S1P3 receptor, on human S1P1 receptor and on human S1P4 receptor were 0.00016 µM, 0.00018 µM and 0.0827 µM, respectively. In addition, in [3], the “GIRK current reached, of the maximal current increase evoked by carbachol” value is “more than 90%”.

`CCCCCCCCc1ccc(CCC(N)(CO)CO)cc1` [Fingolimod, fingolimod]: the “decrease in heart rate” value in the series with humans [4] was 6.2 bpm. The “lymphocyte counts decreased below the baseline” value in the series with humans [5] (0.5 mg, RRMS patients, ref Kappos et al., 2010) is on record as 73%. In addition, the “effect on cardiac Na+ and Ca2+ channels” value in [2] was “did not affect”.

`CC(C)Oc1ccc(-c2nc(-c3cccc4c3CC[C@@H]4NCCO)no2)cc1C#N` [ozanimod]: the t1/2 in series [6] was 17.1 h. Moreover, the “lymphocyte count decrease from baseline” value with humans [5] (1 mg, healthy volunteers, ref Olson et al., 2013, Sandborn et al., 2015) was 65%.

Take `CCC/N=C1\S/C(=C\c2ccc(OC[C@H](O)CO)c(Cl)c2)C(=O)N1c1ccccc1C` [ponesimod]: the t1/2 in series [6] is 21.7 to 33.4 h. For the same molecule, the “decrease in the lymphocyte count” value is 56% with humans [5] (20 mg, Phase II) and 65% in the series with humans [5] (40 mg, Phase II).

For `CCCCCCCOc1ccc(CCC(N)(CO)CO)cc1C(F)(F)F.Cl` [Amiselimod, 2‐amino‐2‐{2‐[4‐(heptyloxy)‐3‐(trifluoromethyl)phenyl]ethyl}propan‐1,3‐diol hydrochloride], in the series on healthy subjects [7] (0.5 mg, day 1), the “nadir (1–12 h) mean hourly heart rate, LS mean” value was 62.213 bpm. Also, the “nadir (1–12 h) mean hourly heart rate, LS mean” value in the series with healthy subjects [7] (0.75 mg, day 1) was determined as 61.952 bpm. Moreover, in the series with healthy subjects [7] (0.125–0.75 mg), the “ECG Holter transient AV conduction abnormalities, subjects” value is “five subjects”; the “PR interval, QRS width, QT interval, QTcB interval, QTcF interval and RR interval” value is “not affected”. The “decrease in heart rate versus placebo” value in the series with healthy subjects [7] (up to the 0.75 mg dose, day 1) was “no significant decrease”. The same molecule showed an EC50 on human S1P1 receptor of over 1 µM. At human S1P1 receptor (up to 1000 nmol·L^−1), the “agonist activity at S1P1 receptors” value is recorded as “no agonist activity”. Besides, the “accumulation ratios (range)” value in series [8] (healthy subjects, after 21 day dosing) was 16–29. Also, the “administered dose excreted in the urine” value in series [8] (healthy subjects, day 21) is reported as “Less than 0.2%”. Further, in series [8] (healthy subjects, plasma, across 0.125–0.75 mg doses), the “mean t1/2” value fell in the range of 380 to 420 h. Also, the “period of accumulation to steady state” value in series [8] (humans, inferred from long t1/2) is on record as “approximately 10 weeks”. In addition, in the series with cynomolgus monkeys, the “effect on blood pressure” value is on record as “did not affect” and the “effects on heart rate or ECG parameters (PR interval, QRS duration, QT interval, QTc)” value is “no effects”. In addition, the “decrease in trough lymphocyte counts” value with healthy subjects [9] stood at 60%. In the series on healthy subjects [10] (0.125 mg), the “mild AEs, subjects” value turned out to be 8 subjects and the “moderate AEs, subjects” value is on record as 1 subjects. In the series on healthy subjects [10] (0.25 mg), the “mild AEs, subjects” value came to 4 subjects. Moreover, in the series with healthy subjects [10] (0.5 mg), the “mild AEs, subjects” value is 9 subjects and the “moderate AEs, subjects” value turned out to be 1 subjects. Further, in the series on healthy subjects [10] (0.75 mg), the “mild AEs, subjects” value was 7 subjects and the “moderate AEs, subjects” value amounted to 1 subjects. Further, in the series on healthy subjects [10] (setting [11]), the “number of subjects reporting AEs” value was found to be 28 subjects and the “total number of AEs reported” value is recorded as 74 AEs. In the series on healthy subjects [10] (healthy subjects, during the study), the “severe AEs or serious AEs” value is on record as “no severe AEs or serious AEs”.

As for `CCc1cc(/C(C)=N/OCc2ccc(C3CCCCC3)c(C(F)(F)F)c2)ccc1CN1CC(C(=O)O)C1` [siponimod], the t1/2 in [6] was 21.9 to 36.3 h. The lymphocyte count decrease with humans [5] (2 mg, RRMS patients, Phase II, ref Selmaj et al., 2013) was 70%.

As usually defined, the EC50 is the concentration needed to bring the measured effect to its halfway point.
